Source: ChEMBL document CHEMBL2384906, “Biological activity, design, synthesis and structure activity relationship of some novel derivatives of curcumin containing sulfonamides” (Eur J Med Chem, 2013)
≈ marks a conversion by molar mass, not a printed value. Calls of active or inactive are those of the source. No cut-off for these calls is given here.

Assays:
[1] = system: Mus musculus; experiment: Antiinflammatory activity in mouse assessed as inhibition of carrageenan-induced increase in paw volume at 200 mg/kg administered 1 hr prior to carrageenan challenge measured after 3 hrs relative to control; type: functional
Outline: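 Mice were fasted 2 h and placed in groups of five. Controls received saline i.p. Phenylbutazone was given at 100 mg/kg i.p., curcumin at 200 mg/kg i.p., and derivatives at 200 mg/kg. After 1 h, 0.1 mL of 1% carrageenan in saline was injected subplantar into the right hind paw. Paw volume was followed by plethysmometer for 3 h, and % inhibition was calculated as (Vc − Vt)/Vc × 100.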

[2] = system: Staphylococcus aureus; experiment: Antimicrobial activity against Staphylococcus aureus ATCC 11632 after 24 hrs by broth micro serial dilution method; type: functional
Outline: (§1)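 This was broth microdilution in autoclaved Mueller-Hinton broth. 150 µL of compound per well was serially diluted […], and 50 µL of test organism was added. Plates were incubated 24 h at 37 °C and optical density was read.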

[3] = system: HeLa; experiment: Cytotoxicity against human HeLa cells after 24 hrs by MTT assay; type: functional, cell-based
Outline: (§2)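 The MTT assay seeded 5 × 10⁴ cells per well and grew them 24 h in RPMI 1640 with compound at 2.5–200 µM. Medium without cells was the blank and adriamycin the positive control. MTT was added for 4 h at 37 °C, formazan was solubilised, and absorbance was read at 570 nm. IC50 is the concentration that cuts viability 50% against untreated cells.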

[4] = system: Trichoderma viride; experiment: Antifungal activity against Trichoderma viride MTCC 1107 assessed as zone of inhibition at 40 uM after 48 hrs by disc diffusion method; type: functional; settings: MTCC 1107, 48 h, read-out: IZ
Outline: (§3)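 Spores from 4-day potato dextrose agar cultures, suspended in sterile water at 1.5 × 10⁵ CFU/mL. 0.2 mL was spread on potato dextrose agar. 5 mm filter-paper discs soaked with test compound were laid on the lawn. Incubation was 48 h at 28 °C, then the inhibition zone was measured in mm. Fluconazole was the positive control and acetone the negative control.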

[5] = system: Salmonella typhi; experiment: Antimicrobial activity against Salmonella typhi ATCC 23564 after 24 hrs by broth micro serial dilution method; type: functional
[6] = system: Bacillus cereus; experiment: Antimicrobial activity against Bacillus cereus MTCC 7350 assessed as diameter of inhibition zone at 80 uM after 24 hrs by Kirby -Baur disc diffusion method; type: functional
Outline: (§4)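 Kirby-Bauer disc diffusion was used. Acetone stocks (160 µM) were serially doubled down to 80, 40 and 20 µM. 4 µL of each went onto 5 mm sterile paper discs, which were dried 30 min at 50 °C. Inoculum was 1.5 × 10⁸ CFU/mL diluted to 3 × 10² CFU/mL, and 50 µL was spread on Mueller-Hinton agar. After 24 h at 37 °C the inhibition-zone diameter was measured. Ciprofloxacin served as positive control.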

[7] = system: Curvularia lunata; experiment: Antifungal activity against Curvularia lunata MTCC 581 after 48 hrs; type: functional; settings: MTCC 581, 48 h
[8] = system: Staphylococcus aureus; experiment: Antimicrobial activity against Staphylococcus aureus ATCC 11632 assessed as diameter of inhibition zone at 40 uM after 24 hrs by Kirby -Baur disc diffusion method; type: functional; outline: as §4
[9] = system: Escherichia coli; experiment: Antimicrobial activity against Escherichia coli ATCC 35218 assessed as diameter of inhibition zone at 80 uM after 24 hrs by Kirby -Baur disc diffusion method; type: functional; outline: as §4
[10] = system: Aspergillus flavus; experiment: Antifungal activity against Aspergillus flavus MTCC 1021 assessed as zone of inhibition at 80 uM after 48 hrs by disc diffusion method; type: functional; settings: MTCC 1021, 48 h, read-out: IZ; outline: as §3
[11] = system: Aspergillus flavus; experiment: Antifungal activity against Aspergillus flavus MTCC 1021 after 48 hrs; type: functional; settings: MTCC 1021, 48 h
[12] = system: HepG2; experiment: Cytotoxicity against human HepG2 cells after 24 hrs by MTT assay; type: functional, cell-based; outline: as §2
[13] = system: Pseudomonas aeruginosa; experiment: Antimicrobial activity against Pseudomonas aeruginosa ATCC 15499 after 24 hrs by broth micro serial dilution method; type: functional; settings: ATCC 15499, 24 h; outline: as §1
[14] = system: Aspergillus niger; experiment: Antifungal activity against Aspergillus niger MTCC 1108 assessed as zone of inhibition at 20 uM after 48 hrs by disc diffusion method; type: functional; outline: as §3
[15] = system: Staphylococcus aureus; experiment: Antimicrobial activity against Staphylococcus aureus ATCC 11632 assessed as diameter of inhibition zone at 20 uM after 24 hrs by Kirby -Baur disc diffusion method; type: functional; outline: as §4
[16] = system: Trichoderma viride; experiment: Antifungal activity against Trichoderma viride MTCC 1107 after 48 hrs; type: functional; settings: MTCC 1107, 48 h
[17] = system: Bacillus cereus; experiment: Antimicrobial activity against Bacillus cereus MTCC 7350 assessed as diameter of inhibition zone at 20 uM after 24 hrs by Kirby -Baur disc diffusion method; type: functional; outline: as §4
[18] = system: HCT-116; experiment: Cytotoxicity against human HCT116 cells after 24 hrs by MTT assay; type: functional, cell-based; outline: as §2
[19] = system: Escherichia coli; experiment: Antimicrobial activity against Escherichia coli ATCC 35218 after 24 hrs by broth micro serial dilution method; type: functional; settings: ATCC 35218, 24 h; outline: as §1
[20] = system: Bacillus cereus; experiment: Antimicrobial activity against Bacillus cereus MTCC 7350 assessed as diameter of inhibition zone at 40 uM after 24 hrs by Kirby -Baur disc diffusion method; type: functional; outline: as §4
[21] = system: Salmonella typhi; experiment: Antimicrobial activity against Salmonella typhi ATCC 23564 assessed as diameter of inhibition zone at 80 uM after 24 hrs by Kirby -Baur disc diffusion method; type: functional
[22] = system: Aspergillus flavus; experiment: Antifungal activity against Aspergillus flavus MTCC 1021 assessed as zone of inhibition at 40 uM after 48 hrs by disc diffusion method; type: functional; settings: MTCC 1021, 48 h, read-out: IZ; outline: as §3
[23] = system: Staphylococcus aureus; experiment: Antimicrobial activity against Staphylococcus aureus ATCC 11632 assessed as diameter of inhibition zone at 80 uM after 24 hrs by Kirby -Baur disc diffusion method; type: functional; outline: as §4
[24] = system: Curvularia lunata; experiment: Antifungal activity against Curvularia lunata MTCC 581 assessed as zone of inhibition at 20 uM after 48 hrs by disc diffusion method; type: functional; outline: as §3
[25] = system: Pseudomonas aeruginosa; experiment: Antimicrobial activity against Pseudomonas aeruginosa ATCC 15499 assessed as diameter of inhibition zone at 80 uM after 24 hrs by Kirby -Baur disc diffusion method; type: functional; outline: as §4
[26] = system: Aspergillus niger; experiment: Antifungal activity against Aspergillus niger MTCC 1108 after 48 hrs; type: functional; settings: MTCC 1108, 48 h
[27] = system: Bacillus cereus; experiment: Antimicrobial activity against Bacillus cereus MTCC 7350 after 24 hrs by broth micro serial dilution method; type: functional; outline: as §1
[28] = system: Trichoderma viride; experiment: Antifungal activity against Trichoderma viride MTCC 1107 assessed as zone of inhibition at 80 uM after 48 hrs by disc diffusion method; type: functional; settings: MTCC 1107, 48 h, read-out: IZ; outline: as §3
[29] = system: Curvularia lunata; experiment: Antifungal activity against Curvularia lunata MTCC 581 assessed as zone of inhibition at 80 uM after 48 hrs by disc diffusion method; type: functional; settings: MTCC 581, 48 h, read-out: IZ; outline: as §3
[30] = system: Trichoderma viride; experiment: Antifungal activity against Trichoderma viride MTCC 1107 assessed as zone of inhibition at 20 uM after 48 hrs by disc diffusion method; type: functional; outline: as §3
[31] = system: QG-56; experiment: Cytotoxicity against human QG56 cells after 24 hrs by MTT assay; type: functional, cell-based; outline: as §2
[32] = system: Aspergillus niger; experiment: Antifungal activity against Aspergillus niger MTCC 1108 assessed as zone of inhibition at 40 uM after 48 hrs by disc diffusion method; type: functional; outline: as §3
[33] = system: Aspergillus niger; experiment: Antifungal activity against Aspergillus niger MTCC 1108 assessed as zone of inhibition at 80 uM after 48 hrs by disc diffusion method; type: functional; settings: MTCC 1108, 48 h, read-out: IZ; outline: as §3
[34] = system: Curvularia lunata; experiment: Antifungal activity against Curvularia lunata MTCC 581 assessed as zone of inhibition at 40 uM after 48 hrs by disc diffusion method; type: functional; settings: MTCC 581, 48 h, read-out: IZ; outline: as §3
[35] = system: Aspergillus flavus; experiment: Antifungal activity against Aspergillus flavus MTCC 1021 assessed as zone of inhibition at 20 uM after 48 hrs by disc diffusion method; type: functional; outline: as §3
[36] = system: Escherichia coli; experiment: Antimicrobial activity against Escherichia coli ATCC 35218 assessed as diameter of inhibition zone at 20 uM after 24 hrs by Kirby -Baur disc diffusion method; type: functional; outline: as §4
[37] = system: Pseudomonas aeruginosa; experiment: Antimicrobial activity against Pseudomonas aeruginosa ATCC 15499 assessed as diameter of inhibition zone at 20 uM after 24 hrs by Kirby -Baur disc diffusion method; type: functional; outline: as §4
[38] = system: Salmonella typhi; experiment: Antimicrobial activity against Salmonella typhi ATCC 23564 assessed as diameter of inhibition zone at 40 uM after 24 hrs by Kirby -Baur disc diffusion method; type: functional, Salmonella enterica subsp. enterica serovar Typhi; settings: Salmonella enterica, ATCC 23564, 24 h; read-out: DIZ
[39] = system: Salmonella typhi; experiment: Antimicrobial activity against Salmonella typhi ATCC 23564 assessed as diameter of inhibition zone at 20 uM after 24 hrs by Kirby -Baur disc diffusion method; type: functional; settings: Salmonella enterica subsp. enterica serovar Typhi
[40] = system: Pseudomonas aeruginosa; experiment: Antimicrobial activity against Pseudomonas aeruginosa ATCC 15499 assessed as diameter of inhibition zone at 40 uM after 24 hrs by Kirby -Baur disc diffusion method; type: functional; outline: as §4
[41] = system: Escherichia coli; experiment: Antimicrobial activity against Escherichia coli ATCC 35218 assessed as diameter of inhibition zone at 40 uM after 24 hrs by Kirby -Baur disc diffusion method; type: functional; settings: ATCC 35218, 24 h, read-out: DIZ; outline: as §4
[42] = Salmonella enterica subsp. enterica serovar Typhi

SMILES	inhibition in vivo at 200 mg/kg [1] [%]	IC50 [3] [µM]	zone of inhibition at 40 µM [4] [mm]	MIC [7] [µM]	zone of inhibition at 80 µM [10] [mm]	MIC [11] [µM]	IC50 [12]	MIC [13] [µM]	MIC [16] [µM]	IC50 [18]	MIC [19] [µM]	zone of inhibition at 40 µM [22] [mm]	MIC [26] [µM]	zone of inhibition at 80 µM [28] [mm]	zone of inhibition at 80 µM [29] [mm]	IC50 [31]	zone of inhibition at 80 µM [33] [mm]	zone of inhibition at 40 µM [34] [mm]	other results
COc1cc(/C=C/C(=O)C(/N=N/c2ccc(S(=O)(=O)Nc3nc(C)cc(C)n3)cc2)=C(O)/C=C/c2ccc(O)c(OC)c2)ccc1O	33.8	50	19	20 (≈ 13.2 µg/mL)	14	40 (≈ 26.3 µg/mL)	> 100 µM	> 80	20 (≈ 13.2 µg/mL)	Not Active	> 80	13	40 (≈ 26.3 µg/mL)	22	22	100 µM	14	19	MIC ([2]; ATCC 11632, 24 h): > 80 µM; MIC [5, 42]: inactive; zone of inhibition at 80 µM ([6]; MTCC 7350, 24 h, read-out: DIZ): 11 mm; diameter of the inhibition zone (DIZ) [8]: inactive; diameter of the inhibition zone (DIZ) [9]: inactive; zone of inhibition at 20 µM ([14]; MTCC 1108, 48 h, read-out: IZ): 9 mm; diameter of the inhibition zone (DIZ) [15]: inactive; diameter of the inhibition zone (DIZ) [17]: inactive; diameter of the inhibition zone (DIZ) [20]: inactive; diameter of the inhibition zone (DIZ) [21, 42]: inactive; zone of inhibition at 80 µM ([23]; ATCC 11632, 24 h, read-out: DIZ): 10 mm; zone of inhibition at 20 µM ([24]; MTCC 581, 48 h, read-out: IZ): 18 mm; diameter of the inhibition zone (DIZ) [25]: inactive; MIC ([27]; MTCC 7350, 24 h): > 80 µM; zone of inhibition at 20 µM ([30]; MTCC 1107, 48 h, read-out: IZ): 18 mm; zone of inhibition at 40 µM ([32]; MTCC 1108, 48 h, read-out: IZ): 12 mm; zone of inhibition at 20 µM ([35]; MTCC 1021, 48 h, read-out: IZ): 11 mm
COc1cc(/C=C/C(=O)C(/N=N/c2ccc(S(N)(=O)=O)cc2)=C(O)/C=C/c2ccc(O)c(OC)c2)ccc1O	16.1	> 100	10	> 80	11	> 80	Not Active	> 80	> 80	Not Active	> 80	9	> 80	11	11	Not Active	10	10	MIC [2]: inactive; diameter of the inhibition zone (DIZ) [36]: inactive; diameter of the inhibition zone (DIZ) [37]: inactive; MIC ([5]; Salmonella enterica, ATCC 23564, 24 h): > 80 µM; diameter of the inhibition zone (DIZ) [6]: inactive; zone of inhibition at 40 µM [38]: 9 mm; zone of inhibition at 80 µM ([9]; ATCC 35218, 24 h, read-out: DIZ): 12 mm; inhibition zone (IZ) [14]: inactive; diameter of the inhibition zone (DIZ) [39]: inactive; zone of inhibition at 80 µM ([21]; Salmonella enterica, ATCC 23564, 24 h, read-out: DIZ): 11 mm; diameter of the inhibition zone (DIZ) [23]: inactive; inhibition zone (IZ) [24]: inactive; diameter of the inhibition zone (DIZ) [40]: inactive; zone of inhibition at 80 µM ([25]; ATCC 15499, 24 h, read-out: DIZ): 9 mm; zone of inhibition at 40 µM [41]: 9 mm; MIC [27]: inactive; inhibition zone (IZ) [30]: inactive; inhibition zone (IZ) [32]: inactive; inhibition zone (IZ) [35]: inactive
